Results gathered from unrelated publications.
Compare with care: the assays were run in different laboratories.
Target: Inhibitor of nuclear factor kappa-B kinase subunit beta (IKBKB, Homo sapiens, UniProt O14920)
Residues used in one study (O14920 1-756): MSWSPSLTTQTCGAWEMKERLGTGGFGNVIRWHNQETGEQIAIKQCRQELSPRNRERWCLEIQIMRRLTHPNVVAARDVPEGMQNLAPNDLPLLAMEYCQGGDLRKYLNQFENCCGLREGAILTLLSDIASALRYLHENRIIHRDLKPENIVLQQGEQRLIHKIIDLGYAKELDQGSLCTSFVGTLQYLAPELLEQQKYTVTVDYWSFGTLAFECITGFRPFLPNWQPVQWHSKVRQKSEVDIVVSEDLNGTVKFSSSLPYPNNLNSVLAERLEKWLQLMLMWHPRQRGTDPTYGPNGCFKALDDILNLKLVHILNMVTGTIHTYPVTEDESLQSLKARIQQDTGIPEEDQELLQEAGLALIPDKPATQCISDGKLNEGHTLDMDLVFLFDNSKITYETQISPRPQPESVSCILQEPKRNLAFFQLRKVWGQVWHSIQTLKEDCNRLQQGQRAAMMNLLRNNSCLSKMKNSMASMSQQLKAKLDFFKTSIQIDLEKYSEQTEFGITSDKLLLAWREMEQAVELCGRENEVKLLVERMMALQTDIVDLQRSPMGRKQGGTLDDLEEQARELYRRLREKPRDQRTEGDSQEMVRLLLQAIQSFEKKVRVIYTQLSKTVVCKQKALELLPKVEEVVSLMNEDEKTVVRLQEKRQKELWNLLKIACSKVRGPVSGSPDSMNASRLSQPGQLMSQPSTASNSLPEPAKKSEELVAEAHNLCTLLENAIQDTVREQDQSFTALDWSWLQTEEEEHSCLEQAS

SMILES	test	setting	remaining binding [%]
COc1ccnn2ncc(-c3ccnc(N(C)C)n3)c12	binding, competition with immobilised ligand	1 µM	98
O=C(Nc1c[nH]nc1C(=O)NC1CCNCC1)c1cc(F)cc(F)c1	binding, competition with immobilised ligand	1 µM	100
O=C(O)c1cc(-c2ccc(C3CCNCC3)cc2)c2ccc(-c3ccc(C(F)(F)F)cc3)cc2c1	cell-free assay, competition with immobilised ligand	1 µM	100
COc1cnc(Nc2cccc(S(N)(=O)=O)c2)nc1N1CCN(c2ccccc2)C(=O)C1	binding, competition with immobilised ligand	1 µM	93
CN(CCCC(F)(F)F)c1nccc(-c2cnn3ncccc23)n1	binding, competition with immobilised ligand	1 µM	100
CNC(=O)Nc1ccc2c(c1)CC[C@@]21OC(=O)N(CC(=O)N(Cc2ccc(F)cc2)[C@@H](C)C(F)(F)F)C1=O	cell-free assay, competition with immobilised ligand	1 µM	83
CC1CCCN1c1nccc(-c2cnn3ncccc23)n1 (stereo not shown)	binding, competition with immobilised ligand	1 µM	100
O=C(NCCCN1CCOCC1)c1ccc(Nc2ncc(Cl)c(-c3ccc(Cl)s3)n2)cc1	binding, competition with immobilised ligand	1 µM	23
C[C@H]1CCN(c2nccc(-c3cnn4ncccc34)n2)C1	binding, competition with immobilised ligand	1 µM	64
C=CC(=O)N1CCC(C(=O)NCC(=O)N2CCN(c3nc(-c4cnc(N)nc4C(F)F)nc(N4CCOCC4)n3)CC2)CC1	binding, competition with immobilised ligand	1 µM	73
N#Cc1ccccc1CSc1nnc2c(n1)[nH]c1ccccc12	binding, competition with immobilised ligand	10 µM	100
CCCOc1ccc([C@@H]2[C@@H](C(=O)O)[C@H](c3ccc4c(c3)OCO4)CN2CC(=O)Nc2c(CC)cccc2CC)cc1	cell-free assay, competition with immobilised ligand	1 µM	94
O=C(c1ccc(Nc2nccc(-c3cc4ccccc4s3)n2)cc1)N1CCC(N2CCCC2)CC1	binding, competition with immobilised ligand	1 µM	0.1
CN(c1nccc(-c2cnn3ncccc23)n1)C1CC1	binding	1 µM	100
O=C(NCCCN1CCOCC1)c1ccc(Nc2nccc(-c3cc4ccccc4s3)n2)cc1	binding, competition with immobilised ligand	1 µM	5.1
C[C@@]1(Cc2ccc(C#N)cc2)C(=O)N(c2cc(Cl)cc(Cl)c2)c2ncc(C(=O)NC3(c4nc(C5CCC5)no4)CC3)n21	cell-free assay, competition with immobilised ligand	1 µM	100
FC(F)(F)Oc1cccc(-c2cnc3ccc(-c4ccncc4)nn23)c1	cell-free assay, competition with immobilised ligand	5 µM	56
CN1CCN(c2cnc3c(C4CCN(C(=O)c5ccc(OC(F)(F)F)cc5N)CC4)ncnc3c2)CC1	cell-free assay, competition with immobilised ligand	1 µM	100
C[C@@H](c1ccc(-n2cnc3c(N)ncnc32)cc1)N1CCc2nn(C)c(Cc3ccccc3)c2C1=O	binding, competition with immobilised ligand	0.1 µM	68
N[C@@H]1CCN(c2nccc(-c3cnn4ncccc34)n2)C1	binding, competition with immobilised ligand	1 µM	100
CCOC(=O)c1cc2cc(-c3cc(C(=O)NCc4ccc(C(=O)O)cc4)nn3C)ccc2[nH]1	cell-free assay, competition with immobilised ligand	0.1 µM	100
Cc1cnn2ncc(-c3ccnc(N(C)C)n3)c2c1	binding, competition with immobilised ligand	1 µM	53
C[C@@H]1CN(c2ccc3ncc(-c4ccc5[nH]nc(C6CC6)c5c4)n3n2)C[C@H](C)O1	binding, competition with immobilised ligand	50 nM	88
CS(=O)(=O)c1cc(C2(NC(=O)c3cncc4c3cnn4-c3ccc(F)cc3)CC2)ccn1	cell-free assay, competition with immobilised ligand	1 µM	100
COc1ncc2cc3ccccc3nc2c1C#N	cell-free assay, competition with immobilised ligand	5 µM	96
